Assay results reported in ChEMBL document CHEMBL3779799, “Antifibrotic and anticancer action of 5-ene amino/iminothiazolidinones” (Eur J Med Chem, 2016).
The source made the active and inactive calls. The calls are words filed in the database; no cut-off is given here.

Experiments:
[1] = Antioxidant activity assessed as inhibition of superoxide anion generation measured for 3 mins by nitro blue tetrazolium assay; type: physicochemical; details: for Emax: 0.05 h
In short: (§1)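 Cell-free superoxide generated by xanthine (1 mM) and xanthine oxidase (0.11 U/mL), with NBT (50 µM) as detector. Compounds in DMSO were tested up to 10 µM, with DMSO held at 0.1%. NBT reduction rate (dA560/dt) was read spectrophotometrically over 3 min from the linear part.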

HFL1 [2] = test: Antifibrotic activity in HFL1 cells assessed as inhibition of cell viability at >1 uM after 48 hrs by sulforhodamine B assay relative to control; type: functional; details: Homo sapiens, HFL1, 48 h
In short: (§2)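 HFL-1 human fetal lung fibroblasts (DMEM, 10% FCS, passages 14–18) seeded at 8000 cells/well, attached overnight, then exposed to a range of concentrations for 48 h in triplicate. Cells were fixed with TCA and stained with 0.4% SRB, bound dye was solubilized in Tris, and OD was read at 570 nm relative to control.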

HFL1 [3] = test: Antifibrotic activity in HFL1 cells assessed as inhibition of cell viability after 48 hrs by sulforhodamine B assay; type: functional, cell-based; details: Homo sapiens, HFL1, 48 h; in short: as §2
NCI-H460 = test: Cytotoxicity against human NCI-H460 cells assessed as cell growth at 10^-4 M after 48 hrs by sulforhodamine B assay relative to control; type: functional; details: NCI-H460, 48 h, read-out: Activity
In short: (§3)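 Cells were inoculated and preincubated 24–48 h, then exposed to a single dose of 10^-4 M for 48 h. SRB protein staining was the endpoint, and growth percent was calculated versus untreated controls.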

[4] = Cytotoxicity against human SF268 cells assessed as cell growth at 10^-4 M after 48 hrs by sulforhodamine B assay relative to control; type: functional; details: SF-268, 48 h, read-out: Activity; in short: as §3
MCF7 = test: Cytotoxicity against human MCF7 cells assessed as cell growth at 10^-4 M after 48 hrs by sulforhodamine B assay relative to control; type: functional; details: MCF7, 48 h, read-out: Activity; in short: as §3
HFL1 [5] = test: Antifibrotic activity in HFL1 cells assessed as reduction in cell proliferation at 0.1 to 1 uM after 150 hrs by xCelligence analysis; type: functional, cell-based; details: Homo sapiens
In short: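 HFL-1 cells were seeded at 20,000/well and monitored by real-time impedance (xCelligence). Compound or DMSO vehicle was added at ~30 h, once attachment was maximal, and cells were followed for another 150 h. P150 was taken as the signal difference between 30 h and 180 h; Pdot was the maximum slope of the curve.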

[6] = Antioxidant activity assessed as inhibition of superoxide anion generation upto 10 uM measured for 3 mins by nitro blue tetrazolium assay; type: physicochemical; details: 0.05 h; in short: as §1
HFL1 [7] = test: Antifibrotic activity in HFL1 cells assessed as reduction in cell proliferation after 150 hrs by xCelligence analysis; details: Homo sapiens
[8] = Cytotoxicity against human SNB75 cells assessed as cell growth at 10^-5 M after 48 hrs by sulforhodamine B assay relative to control; type: functional; details: SNB-75, 48 h, read-out: Activity
In short: (§4)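 NCI ~60 human tumor cell line one-dose screen covering nine cancer types. Cells were preincubated 24–48 h, then exposed to compound at 10^-5 M for 48 h. SRB protein staining was the endpoint, and growth percent was calculated versus untreated control cells.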

[9] = Cytotoxicity against human NCI60 cells assessed as cell growth at 10^-5 M after 48 hrs by sulforhodamine B assay relative to control; type: functional; details: NCI60, 48 h, read-out: Activity; in short: as §4
NCI-H522 = test: Cytotoxicity against human NCI-H522 cells assessed as cell growth at 10^-5 M after 48 hrs by sulforhodamine B assay relative to control; type: functional; details: NCI-H522, 48 h, read-out: Activity; in short: as §4
[10] = Cytotoxicity against human RPMI8226 cells assessed as cell growth at 10^-5 M after 48 hrs by sulforhodamine B assay relative to control; type: functional; details: RPMI-8226, 48 h, read-out: Activity; in short: as §4
[11] = Cytotoxicity against human UO31 cells assessed as cell growth at 10^-5 M after 48 hrs by sulforhodamine B assay relative to control; type: functional; details: UO-31, 48 h, read-out: Activity; in short: as §4

`CC1S/C(=N/N=C/c2cccnc2)NC1=O` (racemic) gave an IC50 [1] of 1960 nM, an Emax [1] of 35.8% and an Emax (HFL1 [2]) of 84.6%. For the same molecule, the IC50 (HFL1 [3]) was 830 nM.

For `COc1ccccc1NC(=O)CSc1nnc(NC2=NC(=O)/C(=C/c3ccc(Cl)cc3)S2)s1`, the Emax (HFL1 [2]) was 17.4% and the IC50 (HFL1 [3]) was 40 nM.

In the case of `O=C1N=C(Nc2ccc(O)cc2)S/C1=C1\C(=O)Nc2ccccc21`, the growth at 100 µM (NCI-H460) is reported as 96%, the growth at 100 µM [4] is reported as 118% and the growth at 100 µM (MCF7) is reported as 108%.

For `COc1ccccc1NC(=O)CSc1nnc(/N=C2\NC(=O)CS2)s1`, the Activity (HFL1 [5]) was “Active”, the Emax (HFL1 [2]) was 75% and the “inhibition (INH)” value [6] was “Not Active”. For the same molecule, the IC50 (HFL1 [3]) was 400 nM.

Molecule `CCOc1cc(/C=C2\SC(Nc3nc4ccc(C)cc4s3)=NC2=O)ccc1O` has an IC50 [1] of 6800 nM, an Emax [1] of 38.7% and an Emax (HFL1 [2]) of 48.1%. It also gave an IC50 (HFL1 [3]) of 10 nM.

Molecule `CCC1S/C(=N\N=C/c2cccnc2)N(Cc2ccco2)C1=O` (mixture of isomers) has an Emax (HFL1 [2]) of 44.7% and an IC50 (HFL1 [3]) of 210 nM.

For `O=C1N=C(Nc2ccc(O)cc2)S/C1=C\c1ccc(Cl)cc1`, the Activity (HFL1 [7]) was “Dose-dependent effect”, the Emax (HFL1 [2]) was 46.1% and the IC50 (HFL1 [3]) was 20 nM.

With `COc1ccc(-c2nnc(/N=C3\NC(=O)CS3)o2)cc1` the IC50 [1] was 290 nM, the Emax [1] was 81.8% and the Activity (HFL1 [5]) was “Active”. It also gave an Emax (HFL1 [2]) of 84.6%, a growth at 10 µM [8] of 71.9% and a growth at 10 µM [9] of 102%. The IC50 (HFL1 [3]) was 470 nM.

For `Cc1ccc2c(c1)/C(=C1/SC(N(C)c3ccc(O)cc3)=NC1=O)C(=O)N2`, the growth at 100 µM (NCI-H460) was 95%, the Emax (HFL1 [2]) was 31.3% and the IC50 (HFL1 [3]) was 70 nM. It also gave a growth at 100 µM [4] of 74% and a growth at 100 µM (MCF7) of 89%.

`O=C(CC1SC(Nc2ccc(O)cc2)=NC1=O)c1ccc(F)cc1` (racemic) showed a growth at 100 µM (NCI-H460) of 62%, an Emax (HFL1 [2]) of 54.2% and an IC50 (HFL1 [3]) of 190 nM. The growth at 100 µM [4] was 53% and the growth at 100 µM (MCF7) was 66%.

`O=C1CS/C(=N\N=C/c2cccnc2)N1Cc1ccco1` gave an Emax (HFL1 [2]) of 69.4% and an IC50 (HFL1 [3]) of 500 nM.

In the case of `Cc1ccc(=O)n(-c2ccccc2)c1` [PIRFENIDONE], the growth at 10 µM (NCI-H522) is reported as 79.8%, the growth at 10 µM [10] is reported as 76% and the Activity (HFL1 [7]) is reported as “Dose-dependent effect”. The Emax (HFL1 [2]) was 78.5%, the “inhibition (INH)” value [6] was “Not Active” and the growth at 10 µM [9] was 96.3%. For the same molecule, the IC50 (HFL1 [3]) was 710 nM and the growth at 10 µM [11] was 76.9%.
